From ChEMBL document CHEMBL3425475, “Identification of indole inhibitors of human hematopoietic prostaglandin D2 synthase (hH-PGDS)” (Bioorg Med Chem Lett, 2015)
Converted amounts (≈) assume the structure as drawn.

How the values were obtained:
[1] = molecular target: T1, Hematopoietic prostaglandin D synthase (Homo sapiens, UniProt O60760); test: Inhibition human HPGDS expressed in Escherichia coli assessed as reduction in GST enzymatic activity using MCBL and glutathione incubated for 30 mins by fluorescence based assay
Summary of the method: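 Compound was preincubated 30 min with enzyme at 1.5 µg/ml in 50 mM Tris, 2 mM MgCl2, 0.1% CHAPS. MCBL (0.4 mM, added solution) and glutathione were then added, and fluorescence (ex 360/em 460) was read at once and again after 30 min. Readings were normalised to DMSO wells (0%) and a control inhibitor (100%). Values are means of at least two independent experiments.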

[2] = molecular target: T1, Hematopoietic prostaglandin D synthase; test: Binding affinity to human HPGDS expressed in Escherichia coli using 1-phenylpyrazole-4-carboxylic acid/6-(3-fluorophenyl)pyridine-3-carboxamide as reporter probe by ligand-observed 1D NMR T1rho binding assay
Summary of the method: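 Ligand-observed NMR displacement of reporter molecules from recombinant E. coli-expressed wild-type hH-PGDS. Active-site binding of the reporters was confirmed by competition with a known inhibitor. Kd was calculated from the extent of reporter displacement at two compound concentrations, using the experimentally determined reporter and compound concentrations in an exact mathematical expression. Values are means of at least two independent experiments.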

[3] = Solubility of the compound; assay type: physicochemical
[4] = molecular target: T1, Hematopoietic prostaglandin D synthase; test: Inhibition fluorescein-conjugated ligand binding to human HPGDS expressed in Escherichia coli by fluorescence polarization assay
Summary of the method: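 Recombinant E. coli-expressed hH-PGDS. Displacement of a fluorescein-conjugated potent hH-PGDS inhibitor by compound was followed in dose-response by fluorescence polarization, excitation 470 nm and emission 530 nm. The assay was adapted from a commercial kit.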

[5] = molecular target: T1, Hematopoietic prostaglandin D synthase; test: Inhibition HPGDS in human MEG01 cells assessed as reduction in PGD2 production incubated for 30 mins followed by stimulation with 5 uM ionomycin for 30 mins by enzyme immunoassay method; assay type: cell-based, MEG-01
Summary of the method: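 MEG-01 cells were differentiated with 0.1 µM PMA for 16 h, then plated. Inhibitor was added in concentration response, 10 µM–0.15 nM, for 30 min at 37 °C, followed by 5 µM ionomycin for 30 min at 37 °C. Secreted PGD2 in the medium was quantified by PGD2-MOX EIA.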

[6] = molecular target: T1, Hematopoietic prostaglandin D synthase; test: Binding affinity to human HPGDS expressed in Escherichia coli by isothermal titration calorimetry
Summary of the method: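 Recombinant wild-type hH-PGDS, expressed in E. coli and purified by cation exchange and gel filtration. Ligand, typically 500 µM at experimentally determined concentration, titrated in 2 µL aliquots into 30–40 µM protein. Reverse titrations (protein into ligand) used where ligand solubility was low. Values are means of at least two independent experiments.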

T1 sequence (O60760 whole entry): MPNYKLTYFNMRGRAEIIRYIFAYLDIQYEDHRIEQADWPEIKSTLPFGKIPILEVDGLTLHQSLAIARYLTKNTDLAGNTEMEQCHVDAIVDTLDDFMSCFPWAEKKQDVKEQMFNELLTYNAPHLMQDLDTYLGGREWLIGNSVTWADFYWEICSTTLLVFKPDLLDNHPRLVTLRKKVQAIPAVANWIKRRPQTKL

IC50 [1]	Kd [2]	solubility [3]	IC50 [4]	EC50 [5]	Kd [6]	SMILES
32 nM	60 nM					CCC(=O)Nc1cncc(-c2cccc3[nH]ccc23)c1
300 nM	340 nM	95 µM (≈ 29.3 µg/mL)	460 nM	350 nM	210 nM	CN(C)CCC(=O)Nc1cncc(-c2cccc3[nH]ccc23)c1
170 nM	650 nM	77 µM (≈ 23.1 µg/mL)	2900 nM			COCCCNC(=O)c1nc(-c2cccc3[nH]ccc23)no1
43 nM	200 nM					O=C(Cn1cnnn1)Nc1cncc(-c2cccc3[nH]ccc23)c1
					800 nM	NC(=O)c1ccc(-c2cccc(F)c2)nc1
26 nM	50 nM					O=C(CCc1cccnc1)Nc1cncc(-c2cccc3[nH]ccc23)c1
200 nM	9.5 nM	2.6 µM (≈ 0.992 µg/mL)		35 nM	20 nM	O=C(NC1CCN(CC(F)(F)F)CC1)c1ccc(-c2cccc(F)c2)nc1
70 nM	200 nM					O=C(NC1CCN(CC(F)(F)F)CC1)c1ccc(-c2cc[nH]c(=O)c2)nc1
130 nM	1000 nM					O=C(CCN1CCCCC1)Nc1cncc(-c2cccc3[nH]ccc23)c1
	13000 nM					O=C(NC1CCN(CC(F)(F)F)CC1)c1ccc(N2CCNCC2)nc1
35 nM	300 nM					O=C1CC[C@@H](C(=O)Nc2cncc(-c3cccc4[nH]ccc34)c2)N1
23 nM	51 nM	1.4 µM (≈ 0.318 µg/mL)		110 nM	300 nM	c1ccc(-c2ncc(-c3cc[nH]n3)s2)cc1
70 nM	23 nM			74 nM	35 nM	CC(C)(O)c1nc(-c2ccc(CNC(=O)c3cnc(-c4ccccn4)nc3)cc2)no1
60 nM	44 nM	4.2 µM (≈ 1.65 µg/mL)	210 nM	130 nM	12 nM	COc1cccc(-c2ccc(C(=O)NC3CCN(CC(F)(F)F)CC3)cn2)c1
	14000 nM					CN(C)c1ccc(C(=O)NC2CCN(CC(F)(F)F)CC2)cn1
1200 nM	< 20000 nM					Cn1cncc1CC(=O)Nc1cncc(-c2cccc3[nH]ccc23)c1
48 nM	< 100 nM					O=C(NC1CCN(CC(F)(F)F)CC1)c1ccc(N2CCCCC2)nc1
31 nM	60 nM					O=C(NC1CCN(CC(F)(F)F)CC1)c1ccc(Oc2ccccc2)nc1
230 nM	200 nM					O=C(NC1CCN(CC(F)(F)F)CC1)c1ccc(N2CCCC2)nc1
590 nM	1000 nM					O=C1CN(c2ccc(C(=O)NC3CCN(CC(F)(F)F)CC3)cn2)CCN1
71 nM	400 nM					O=C(NC1CCN(CC(F)(F)F)CC1)c1ccc(-c2cccc(=O)[nH]2)nc1
	2000 nM					COc1cc(-c2ccc(C(=O)NC3CCN(CC(F)(F)F)CC3)cn2)ccn1
320 nM	400 nM					O=C(NC1CCN(CC(F)(F)F)CC1)c1ccc(N2CCOCC2)nc1
180 nM	570 nM	84 µM (≈ 27.1 µg/mL)	820 nM			CN(C)CCCC(=O)Nc1cncc(-c2cccc3[nH]ccc23)c1
	10000 nM					O=C(NC1CCN(CC(F)(F)F)CC1)c1ccc(-c2ccc(=O)[nH]c2)nc1

SMILES	IC50 [1]	Kd [2]	solubility [3]	IC50 [4]	EC50 [5]	Kd [6]
O=C(O)c1cnn(-c2ccccc2)c1						140000 nM
